The source made the active and inactive calls. The rule behind the calls is not given here.
Key:
[1] = organism: Bos taurus; experiment: Inhibition of bovine tubulin polymerization assessed as lag time for tubulin polymerization at 1 uM measured every 30 secs for 2 hrs by turbidity method
Outline: (§1)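 Kit-based turbidity assay with tubulin at 26.7 μM (2.94 mg/mL) in G-PB buffer (polymerization buffer, GTP, glycerol), assembled on ice. Compound stocks in DMSO diluted in water to give 1 or 10 μM. A350 read every 30 s for 2 h at 37 °C. Nocodazole and DMSO (1.43% or 0.14% v/v) as controls. Duplicate assays. Area under curve compared by one-way ANOVA with Bonferroni post-test.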

[2] = organism: Bos taurus; experiment: Inhibition of bovine tubulin polymerization at 1 uM measured every 30 secs for 2 hrs by turbidity method; outline: as §1
[3] = test system: MCF7; experiment: Cytotoxicity against human MCF7 cells assessed as cell viability at 5 to 10 uM after 72 hrs by MTS/PMS assay relative to control; format: functional
Outline: (§2)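 MCF-7 cells grown in DMEM with 10% heat-inactivated FBS, penicillin, streptomycin, L-glutamine and MEM NEAA at 37 °C, 5% CO2. Seeded at 5000 cells/well. After 24 h, given fresh medium plus compound (DMSO stock diluted in DPBS; final 0–10 μM) for 72 h. Then serum-free medium with MTS/PMS for 1 h at 37 °C. A490 read, viability as % of untreated cells. IC50 read graphically. Six replicates, three independent experiments.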

[4] = organism: Bos taurus; experiment: Inhibition of bovine tubulin polymerization at 10 uM measured every 30 secs for 2 hrs by turbidity method; outline: as §1
[5] = test system: MCF7; experiment: Cytotoxicity against human MCF7 cells after 72 hrs by MTS/PMS assay; format: functional, cell-based; settings: for IC50: MCF7, 72 h; outline: as §2

With `CCCCC/C=C\C/C=C\CCCCCCCC(=O)Oc1cc(/C=C\c2cc(OC)c(OC)c(OC)c2)ccc1OC` the TIME [1] was 0.25 to 0.333 h, the inhibition [2] was “Active” and the Activity [3] was 65 - 75%. For the same molecule, the inhibition [4] was “inactive” and the IC50 [5] was > 10000 nM.

`COc1ccc(/C=C\c2cc(OC)c(OC)c(OC)c2)cc1O` [COMBRETASTATIN A4] was tested, and the inhibition [2] was “Active” and the IC50 [5] was 200 nM.

For `CC/C=C\C/C=C\C/C=C\CCCCCCCC(=O)Oc1cc(/C=C\c2cc(OC)c(OC)c(OC)c2)ccc1OC`, the TIME [1] was 0.25 to 0.333 h, the inhibition [2] was “Active” and the Activity [3] was 65 - 75%. For the same molecule, the inhibition [4] was “inactive” and the IC50 [5] was > 10000 nM.

For `CCCCC/C=C\C/C=C\C/C=C\C/C=C\CCCC(=O)Oc1cc(/C=C\c2cc(OC)c(OC)c(OC)c2)ccc1OC`, the TIME [1] was 0.25 to 0.333 h, the inhibition [2] was “Active” and the inhibition [4] was “inactive”. For the same molecule, the Activity [5] was “Dose-dependent effect” and the IC50 [5] was 700 nM.

From ChEMBL document CHEMBL4196218, “Synthesis and in Vitro Bioactivity of Polyunsaturated Fatty Acid Conjugates of Combretastatin A-4” (J Nat Prod, 2018)
